Columns and labels:
[1] = biological target: Sphingosine 1-phosphate receptor 1 (Homo sapiens, UniProt P21453); assay: Agonist activity at human S1P1 receptor expressed in CHO cells assessed as induction of intracellular calcium level; type: functional, cell-based
How it was run: (§1)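 Intracellular Ca²⁺ rise measured in CHO cells stably expressing human S1P₁ or S1P₃ receptor; EC₅₀ (nM) determined. Some values are the average of two assays.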

[2] = biological target: Sphingosine 1-phosphate receptor 3 (Homo sapiens, UniProt Q99500); assay: Agonist activity at human S1P3 receptor expressed in CHO cells assessed as induction of intracellular calcium level; type: functional, cell-based; how it was run: as §1
Mus musculus [3] = assay: Immunomodulatory activity in po dosed mouse assessed as reduction in peripheral lymphocyte count measured after 24 hrs; type: functional
How it was run: (§2)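 Mice dosed orally over a dose titration; peripheral blood lymphocytes counted 4 h or 24 h after dosing. Each point is the mean % decrease versus vehicle controls (n = 5 per group, treated and control). ED₅₀ (mg/kg) derived from the titration.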

Mus musculus [4] = assay: Immunomodulatory activity in po dosed mouse assessed as reduction in peripheral lymphocyte count measured after 4 hrs; type: functional; how it was run: as §2
[5] = AUC (0 to infinity) in rat at 1 mg/kg, po; type: ADME, organism-based; set-up: time infinity, dose 1 mg/kg, route oral; conditions: plasma
Plasma = assay: Plasma concentration in rat at 1 mg/kg, po; type: ADME, organism-based; set-up: dose 1 mg/kg, route oral; conditions: in vivo
[6] = Half life in rat at 1 mg/kg, po; type: ADME, organism-based; set-up: dose 1 mg/kg, route oral; conditions: in vivo
[7] = Oral bioavailability in rat at 1 mg/kg; type: ADME, organism-based; conditions: in vivo
[8] = Tmax in rat at 1 mg/kg, po; type: ADME, organism-based; set-up: dose 1 mg/kg, route oral; conditions: in vivo
[9] = AUC (0 to infinity) in rat at 1 mg/kg, iv; type: ADME, organism-based; set-up: time infinity, dose 1 mg/kg, route intravenous; conditions: plasma
[10] = Cmax in rat at 1 mg/kg, po; type: ADME, organism-based; set-up: dose 1 mg/kg, route oral; conditions: in vivo
[11] = Total clearance in rat at 1 mg/kg, iv; type: ADME, organism-based; set-up: dose 1 mg/kg, route intravenous; conditions: in vivo
[12] = Half life in rat at 1 mg/kg, iv; type: ADME, organism-based; set-up: dose 1 mg/kg, route intravenous; conditions: in vivo
[13] = Volume of distribution at steady state in rat at 1 mg/kg, iv; type: ADME, organism-based; set-up: dose 1 mg/kg, route intravenous; conditions: in vivo, read-out: Vdss
CHO = assay: Selectivity ratio of EC50 for human S1P3 receptor expressed in CHO cells to EC50 for S1P1 receptor expressed in CHO cells; type: cell-based
How it was run: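 Ratio of EC₅₀ values from intracellular Ca²⁺ stimulation assays in CHO cells stably expressing human S1P₃ versus human S1P₁.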

[14] = Oral bioavailability in rat at 1 mg/kg measured up to 24 hrs; type: ADME, organism-based; conditions: in vivo
[15] = AUC (0 to infinity) in rat at 1 mg/kg, iv measured up to 24 hrs; type: ADME, organism-based; set-up: time infinity, dose 1 mg/kg, route intravenous; conditions: plasma
[16] = AUC (0 to infinity) in rat at 1 mg/kg, po measured up to 24 hrs; type: ADME, organism-based; set-up: time infinity, dose 1 mg/kg, route oral; conditions: plasma

Sequence of Sphingosine 1-phosphate receptor 3 (Q99500 whole entry): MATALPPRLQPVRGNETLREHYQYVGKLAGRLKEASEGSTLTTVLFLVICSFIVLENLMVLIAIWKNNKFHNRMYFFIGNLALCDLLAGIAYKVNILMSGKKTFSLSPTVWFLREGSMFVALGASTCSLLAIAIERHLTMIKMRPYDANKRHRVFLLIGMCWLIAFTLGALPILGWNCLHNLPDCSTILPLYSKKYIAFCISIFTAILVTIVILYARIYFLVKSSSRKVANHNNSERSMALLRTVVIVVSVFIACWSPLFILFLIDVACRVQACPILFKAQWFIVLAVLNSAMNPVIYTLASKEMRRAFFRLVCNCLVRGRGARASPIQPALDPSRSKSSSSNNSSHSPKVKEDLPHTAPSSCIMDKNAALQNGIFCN
Sequence of Sphingosine 1-phosphate receptor 1 (P21453 whole entry): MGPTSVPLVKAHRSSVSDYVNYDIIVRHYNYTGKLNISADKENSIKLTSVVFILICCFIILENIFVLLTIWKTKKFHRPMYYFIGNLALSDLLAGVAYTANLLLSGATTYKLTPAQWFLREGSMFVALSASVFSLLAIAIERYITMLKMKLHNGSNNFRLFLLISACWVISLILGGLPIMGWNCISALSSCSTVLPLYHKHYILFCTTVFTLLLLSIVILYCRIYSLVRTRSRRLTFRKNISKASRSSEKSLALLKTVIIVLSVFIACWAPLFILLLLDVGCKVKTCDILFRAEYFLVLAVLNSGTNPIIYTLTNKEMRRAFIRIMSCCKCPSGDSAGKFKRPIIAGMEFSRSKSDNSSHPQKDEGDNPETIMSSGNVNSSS

Row | SMILES | EC50 [1] | EC50 [2] | ED50 (Mus musculus [3]) | ED50 (Mus musculus [4]) | other results
1 | CC[C@H](COc1ccc2c(c1)CCC(CN1CC(C(=O)O)C1)=C2C)Cc1ccc(F)cc1.Cl | 0.0011 µM | 29.3 µM | 0.77 mg/kg |  | 
2 | CC1=C(CN2CC(C(=O)O)C2)CCc2cc(OC[C@H](C)Cc3ccc(F)cc3)ccc21.Cl | 0.00085 µM | 11 µM | 0.55 mg/kg |  | 
3 | CC1=C(CN2CC(C(=O)O)C2)CCc2cc(OCC(C)Cc3ccccc3)ccc21.Cl (racemic) | 0.00066 µM | 20.8 µM |  | 0.19 mg/kg | 
4 | CC1=C(CN2CC(C(=O)O)C2)CCc2cc(OCCCCc3ccccc3)ccc21 |  |  |  |  | AUC(0-inf) [5]: 3.8 µg·h/mL; Cp (Plasma): 0.053 µg/mL; half-life [6]: 17 h; bioavailability [7]: 85%; Tmax [8]: 4.7 h
5 | CC1=C(CN2CC(C(=O)O)C2)CCc2cc(OCCCc3ccccc3F)ccc21.Cl | 0.0027 µM | 2.9 µM | 0.75 mg/kg | 0.13 mg/kg | 
6 | CC1=C(CN2CC(C(=O)O)C2)CCc2cc(OCCCc3ccc(F)cc3)ccc21.Cl | 0.00084 µM | 3.2 µM | 0.25 mg/kg | 0.055 mg/kg | AUC(0-inf) [9]: 5.4 µg·h/mL; AUC(0-inf) [5]: 5.7 µg·h/mL; Cmax [10]: 0.159 µg/mL; Cp (Plasma): 0.088 µg/mL; clearance [11]: 0.192 L/h/kg; half-life [12]: 21 h; half-life [6]: 24 h; Vd [13]: 5.3 L/kg; bioavailability [7]: 106%; Tmax [8]: 4.7 h
7 | CC1=C(CN2CC(C(=O)O)C2)CCc2cc(OC[C@@H](C)Cc3ccc(Cl)cc3)ccc21.Cl | 0.00055 µM | 8.2 µM | 0.095 mg/kg |  | Ratio EC50 (CHO): 15000; AUC(0-inf) [9]: 9 µg·h/mL; AUC(0-inf) [5]: 5.5 µg·h/mL; Cmax [10]: 0.184 µg/mL; Cp (Plasma): 0.087 µg/mL; clearance [11]: 0.12 L/h/kg; half-life [12]: 27 h; half-life [6]: 20 h; Vd [13]: 3.9 L/kg; bioavailability [7]: 62%; Tmax [8]: 4.7 h
8 | CC1=C(CN2CC(C(=O)O)C2)CCc2cc(OC[C@H](Cc3ccc(F)cc3)C(C)C)ccc21.Cl | 0.0045 µM | > 30 µM | 0.68 mg/kg |  | 
9 | CC1=C(CN2CC(C(=O)O)C2)CCc2cc(OC(C)CCc3ccccc3)ccc21 (stereo unspecified) | 0.02 µM | 14 µM |  |  | 
10 | CC1=C(CN2CC(C(=O)O)C2)CCc2cc(OCC(C)(C)Cc3ccccc3)ccc21 | 0.02 µM | > 30 µM |  |  | 
11 | CC1=C(CN2CC(C(=O)O)C2)CCc2cc(OCCC(C)c3ccccc3)ccc21.Cl (racemic) | 0.0006 µM | 22 µM |  | > 0.3 mg/kg | 
12 | CC1=C(CN2CC(C(=O)O)C2)CCc2cc(OCCCc3ccccc3)ccc21.Cl | 0.003 µM | 5 µM |  | 0.4 mg/kg | 
13 | CC1=C(CN2CC(C(=O)O)C2)CCc2cc(OC[C@@H](C)Cc3ccc(F)cc3)ccc21.Cl | 0.00037 µM | 9.45 µM | 0.22 mg/kg |  | Cmax [10]: 0.103 µg/mL; Cp (Plasma): 0.069 µg/mL; clearance [11]: 0.24 L/h/kg; half-life [12]: 19 h; half-life [6]: 57 h; Vd [13]: 5.7 L/kg; Tmax [8]: 4.7 h; bioavailability [14]: 75%; AUC(0-inf) [15]: 2.6 µg·h/mL; AUC(0-inf) [16]: 2 µg·h/mL
14 | CC1=C(CN2CC(C(=O)O)C2)CCc2cc(OCCCc3cccc(F)c3)ccc21.Cl | 0.004 µM | 3.9 µM | 0.69 mg/kg | 0.15 mg/kg | 
